Laboratory results published in ChEMBL document CHEMBL1142067, “Antiparasitic drug nitazoxanide inhibits the pyruvate oxidoreductases of Helicobacter pylori, selected anaerobic bacteria and parasites, and Campylobacter jejuni” (Antimicrob Agents Chemother, 2007).
Activity calls are given as the source filed them. The calls are words filed in the database; no cut-off is given here.

Legend:
Escherichia coli [1] = test: Growth inhibition of Escherichia coli CC104 expressing rdxA after 16 hrs relative to Escherichia coli with pBSK; type: functional, organism-based
Procedure, shortened: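 E. coli CC104 carrying pGS950 (expresses H. pylori rdxA) or empty pBSK was grown in 2% glucose minimal (MinA) liquid medium with drug at 0, 5, 10 or 15 µg/ml. Turbidity at 660 nm was read at 16 h in triplicate cultures, normalized to the no-drug control, and expressed as percent growth inhibition (mean and standard deviation).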

Entamoeba histolytica [2] = test: Activity of PFOR in Entamoeba histolytica at anaerobic condition
Procedure, shortened: (§1)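 Cell-free extracts, high-speed supernatant after sonication (parasites: sonication or glass homogenizer). PFOR assayed anaerobically at 25°C in 100 mM potassium phosphate pH 7.4 with 10 mM pyruvate, 0.18 mM CoA, 1 mM MgCl2 and 5 µM TPP. Acceptor was 5 mM benzyl viologen (546 nm) or NTZ (decrease at 418 nm). Enzyme added last. Triplicate means, per mg Bradford protein.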

Trichomonas vaginalis = test: Activity of PFOR in Trichomonas vaginalis at anaerobic condition; procedure, shortened: as §1
Giardia duodenalis = test: Activity of PFOR in Giardia intestinalis at anaerobic condition; procedure, shortened: as §1
Clostridioides difficile = test: Activity of PFOR in Clostridium difficile at anaerobic condition; procedure, shortened: as §1
[3] = target: T1, Pyruvate-flavodoxin oxidoreductase (Clostridium perfringens (strain SM101 / Type A)) (UniProt Q0SRB6); test: Activity of PFOR in Clostridium perfringens at anaerobic condition; procedure, shortened: as §1
T1 sequence (whole entry): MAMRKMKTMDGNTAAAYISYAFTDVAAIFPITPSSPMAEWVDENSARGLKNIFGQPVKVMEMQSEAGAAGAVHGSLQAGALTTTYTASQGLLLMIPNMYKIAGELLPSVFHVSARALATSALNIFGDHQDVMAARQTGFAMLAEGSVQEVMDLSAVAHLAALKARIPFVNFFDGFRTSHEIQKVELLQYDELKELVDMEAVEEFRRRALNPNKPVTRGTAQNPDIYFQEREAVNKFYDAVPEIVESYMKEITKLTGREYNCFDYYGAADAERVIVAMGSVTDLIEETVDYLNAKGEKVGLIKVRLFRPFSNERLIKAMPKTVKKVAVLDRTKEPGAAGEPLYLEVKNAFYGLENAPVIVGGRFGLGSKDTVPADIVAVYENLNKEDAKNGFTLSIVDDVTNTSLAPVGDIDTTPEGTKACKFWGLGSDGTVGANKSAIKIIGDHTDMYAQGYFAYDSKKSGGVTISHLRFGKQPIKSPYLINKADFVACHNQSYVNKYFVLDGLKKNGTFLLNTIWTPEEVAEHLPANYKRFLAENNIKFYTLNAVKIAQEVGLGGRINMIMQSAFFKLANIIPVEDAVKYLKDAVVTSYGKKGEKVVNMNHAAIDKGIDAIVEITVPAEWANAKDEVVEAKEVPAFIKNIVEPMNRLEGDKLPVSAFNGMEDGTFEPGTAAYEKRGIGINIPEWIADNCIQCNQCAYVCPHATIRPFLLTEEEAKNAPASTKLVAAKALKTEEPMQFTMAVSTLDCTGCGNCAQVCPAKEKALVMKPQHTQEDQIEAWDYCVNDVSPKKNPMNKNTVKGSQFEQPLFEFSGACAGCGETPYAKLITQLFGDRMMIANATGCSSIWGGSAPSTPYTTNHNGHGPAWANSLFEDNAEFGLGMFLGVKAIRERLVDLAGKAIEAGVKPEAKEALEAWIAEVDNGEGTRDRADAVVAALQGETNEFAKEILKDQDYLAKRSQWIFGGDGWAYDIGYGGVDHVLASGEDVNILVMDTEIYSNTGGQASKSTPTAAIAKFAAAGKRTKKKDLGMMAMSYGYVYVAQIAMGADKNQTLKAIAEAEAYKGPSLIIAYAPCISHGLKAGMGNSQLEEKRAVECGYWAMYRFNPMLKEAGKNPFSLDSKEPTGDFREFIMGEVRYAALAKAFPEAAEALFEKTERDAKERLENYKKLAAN

Helicobacter pylori = test: Activity of PFOR in Helicobacter pylori at anaerobic condition; procedure, shortened: as §1
[4] = target: T2, Pyruvate-flavodoxin oxidoreductase (Campylobacter jejuni subsp. jejuni) (UniProt Q0P8E1); test: Activity of PFOR in Campylobacter jejuni at anaerobic condition; procedure, shortened: as §1
T2 sequence (whole entry): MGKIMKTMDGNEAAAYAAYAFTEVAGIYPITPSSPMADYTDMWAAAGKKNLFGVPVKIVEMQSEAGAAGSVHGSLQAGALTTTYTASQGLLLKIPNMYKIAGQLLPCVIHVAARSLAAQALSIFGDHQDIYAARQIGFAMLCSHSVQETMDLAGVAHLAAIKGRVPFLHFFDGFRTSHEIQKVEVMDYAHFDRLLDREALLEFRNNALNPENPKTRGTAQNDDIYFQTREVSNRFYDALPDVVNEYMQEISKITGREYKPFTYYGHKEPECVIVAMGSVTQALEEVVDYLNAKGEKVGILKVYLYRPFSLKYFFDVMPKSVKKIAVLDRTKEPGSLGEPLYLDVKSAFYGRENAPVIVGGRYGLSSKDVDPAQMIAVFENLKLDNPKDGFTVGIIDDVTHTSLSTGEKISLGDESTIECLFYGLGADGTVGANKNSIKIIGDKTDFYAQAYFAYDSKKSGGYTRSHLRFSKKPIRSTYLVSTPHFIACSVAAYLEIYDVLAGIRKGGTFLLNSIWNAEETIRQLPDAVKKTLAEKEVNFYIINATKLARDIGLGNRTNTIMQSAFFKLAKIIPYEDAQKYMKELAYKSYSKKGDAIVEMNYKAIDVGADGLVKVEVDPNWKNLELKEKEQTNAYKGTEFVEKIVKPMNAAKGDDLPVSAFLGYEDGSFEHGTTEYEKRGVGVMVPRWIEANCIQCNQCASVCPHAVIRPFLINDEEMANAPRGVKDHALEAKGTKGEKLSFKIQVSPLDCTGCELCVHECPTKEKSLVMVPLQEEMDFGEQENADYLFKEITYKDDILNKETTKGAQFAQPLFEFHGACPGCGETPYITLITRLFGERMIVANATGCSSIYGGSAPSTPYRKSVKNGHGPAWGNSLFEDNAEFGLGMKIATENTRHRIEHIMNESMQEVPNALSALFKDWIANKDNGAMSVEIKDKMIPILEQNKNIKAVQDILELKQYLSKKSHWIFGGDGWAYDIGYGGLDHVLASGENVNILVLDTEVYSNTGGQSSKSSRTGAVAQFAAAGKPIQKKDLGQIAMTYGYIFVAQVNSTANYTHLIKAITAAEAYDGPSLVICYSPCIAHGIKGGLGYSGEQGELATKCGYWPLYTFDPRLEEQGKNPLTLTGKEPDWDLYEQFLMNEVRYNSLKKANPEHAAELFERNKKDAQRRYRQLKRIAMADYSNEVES

[5] = Inhibition of PFOR Trichomonas vaginalis
Procedure, shortened: (§2)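 PFOR in extracts or partly purified enzyme, standard anaerobic assay at 25°C with excess benzyl viologen (5 mM). Initial velocities of BV reduction at 546 nm measured at each NTZ level (0 to 264 µM). Plotted as 1/V against inhibitor concentration to derive Ki. Triplicate.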

[6] = Inhibition of PFOR Entamoeba histolytica; procedure, shortened: as §2
[7] = Inhibition of PFOR Helicobacter pylori; procedure, shortened: as §2
[8] = target: T3, Pyruvate-flavodoxin oxidoreductase (Campylobacter jejuni subsp. jejuni, UniProt Q0P8E1); test: Inhibition of PFOR Campylobacter jejuni; procedure, shortened: as §2
T3 sequence (Q0P8E1 whole entry): T2 sequence (whole entry)

Escherichia coli [9] = test: Growth inhibition of Escherichia coli; type: functional
Escherichia coli [10] = test: Growth inhibition of Escherichia coli CC104 expressing rdxA gene after 16 hrs; type: functional
Procedure, shortened: (§3)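 E. coli CC104 carrying pGS950 (H. pylori rdxA) or empty pBSK, grown in 2% glucose MinA liquid medium with drug at 0, 5, 10 or 15 µg/ml. Turbidity at 660 nm read at 16 h in triplicate and expressed as a percentage of the no-drug control.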

Escherichia coli [11] = test: Growth inhibition of Escherichia coli pBSK after 16 hrs; type: functional; procedure, shortened: as §3
Escherichia coli [12] = test: Inhibition of Escherichia coli JVQ2 PDH at 20 uM
Entamoeba histolytica [13] = test: Inhibition of Entamoeba histolytica PFOR cloned in Escherichia coli assessed as [14C]pyruvate decarboxylation by BV assay

| SMILES | Activity (Escherichia coli [1]) | Activity (Entamoeba histolytica [2]) [nmol/mg/min] | Activity (Trichomonas vaginalis) [nmol/mg/min] | Activity (Giardia duodenalis) [nmol/mg/min] | Activity (Clostridioides difficile) [nmol/mg/min] | Activity [3] [nmol/mg/min] | Activity (Helicobacter pylori) [nmol/mg/min] | Activity [4] [nmol/mg/min] | Km (Giardia duodenalis) [µM] | Ki [5] [µM] | Ki [6] [µM] | Ki [7] [µM] | Ki [8] [µM] | MIC (Escherichia coli [9]) [µg/mL] | Inhibition (Escherichia coli [10]) [%] | Inhibition (Escherichia coli [11]) [%] | inhibition (Escherichia coli [12]) [%] | Activity (Entamoeba histolytica [13]) |
| --- | --- | --- | --- | --- | --- | --- | --- | --- | --- | --- | --- | --- | --- | --- | --- | --- | --- | --- |
| Cc1ncc([N+](=O)[O-])n1CCO | Active |  |  |  |  |  |  |  |  |  |  |  |  |  |  |  |  |  |
| c1ccc(C[n+]2ccc(-c3cc[n+](Cc4ccccc4)cc3)cc2)cc1 |  | 742 | 52.5 | 62.5 | 106 | 225 | 127 | 115 |  |  |  |  |  |  |  |  |  |  |
| CC(=O)Oc1ccccc1C(=O)Nc1ncc([N+](=O)[O-])s1 [NITAZOXANIDE] |  | 19 |  | 41.5 | 18.8 | 56.5 | 8.5 | 20 | 44 | 2.2 | 10 | 4.5 | 10.5 | > 32 | 35 | 35 | 22 | Active |
